S100A4 MyoIIA – inhibitors of human S100A4 binding to myosin IIA peptide | P26447 | S100A4/TAMRA-MyoIIA peptide fluorescence polarization | inhibition, % at 10.7 µM | actives 0.14% (n = 360,000);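 active = mean inhibition of at least 70% across replicates, with every replicate also reaching that level; inconclusive = mean inhibition reaches 70% but some replicates fall short; inactive = mean inhibition below 70%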
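Material: S100A4 monomer (human). Medium: Calcium-containing HEPES buffer, pH 7.2. Probe or stimulus: labelled myosin peptide probe, 5 nM. Compound dosing: one concentration per compound. Timing: polarization read 5 min after assay mix addition, stable 5–60 min. Benchmarks: DMSO as neutral control, TFP as positive control.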
MLL AF4-AF9 inh – MLL-AF4/AF9 protein interaction inhibition; inhibition, % at 10 µM; AlphaScreen, biotin-AF4 peptide binding to FLAG-AF9; actives 0.47% (n = 350,000);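 active = every replicate reaching a set inhibition limit, whatever the replicate mean, cut at about 25% in these data; inconclusive = mean inhibition reaches that limit but some replicates miss it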;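 also: 0% = plate neutral control median and 100% = total signal loss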
Target sequence (P42568 whole entry, looked up): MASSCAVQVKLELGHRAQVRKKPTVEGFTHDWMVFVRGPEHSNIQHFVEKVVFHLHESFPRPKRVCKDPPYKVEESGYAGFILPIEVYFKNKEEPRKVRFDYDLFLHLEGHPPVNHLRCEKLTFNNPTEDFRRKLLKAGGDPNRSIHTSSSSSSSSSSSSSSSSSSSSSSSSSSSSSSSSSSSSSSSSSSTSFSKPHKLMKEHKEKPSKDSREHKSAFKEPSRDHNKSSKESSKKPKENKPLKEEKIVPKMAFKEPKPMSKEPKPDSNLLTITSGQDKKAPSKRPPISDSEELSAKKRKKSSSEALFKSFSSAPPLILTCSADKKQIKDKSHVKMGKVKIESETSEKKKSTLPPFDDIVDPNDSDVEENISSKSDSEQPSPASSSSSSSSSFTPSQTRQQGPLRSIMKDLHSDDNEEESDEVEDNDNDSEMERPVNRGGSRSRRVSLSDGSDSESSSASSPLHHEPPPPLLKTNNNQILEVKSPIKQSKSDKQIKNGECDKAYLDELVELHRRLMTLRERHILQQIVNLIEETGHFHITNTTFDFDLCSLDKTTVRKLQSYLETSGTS
SIRT5 inh – inhibitors of human sirtuin-5 desuccinylase; actives 1.1% (n = 330,000); AID 652115; Purified SirT5, succinyl-peptide AMC, trypsin-coupled fluorescence; inhibition, % at 15 µM; Q9NXA8; in the data active = inhibition above about 15%; inconclusive = no clear call, values can overlap the other calls
CaV13 ICDI inh – Disruptors of the CACNA1D IQ motif to Ca2+-dependent inactivation inhibitor domain association, primary screening, Förster resonance energy transfer in intact living …; HEK cells, CFP/YFP FRET ICDI-IQ, plate reader, 10 min; percent FRET-ratio fall versus neutral wells; inhibition, % at 12.3 µM; actives 0.098% (n = 340,000); AID 743397;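 active = mean replicate inhibition of at least 30% and at least 1% of replicates passing that level; inconclusive = only one of the two criteria is met; inactive = neither criterion is met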;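 also: 0% = median of the neutral control wells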
DENV2 CPE – protects cells from dengue virus 2 cytopathic effect | DENV2-infected cells, cytopathic effect rescue, plate reader | CPE inhibition, % at 9.99 µM | actives 1.7% (n = 350,000) | AID 651640; in the data active = CPE inhibition above about 20%, passing the limit was not always enough; inconclusive = no clear call, values can overlap the other calls; tested in BHK-21 cells;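 also: 0% = median of neutral control wells and 100% = median of positive control wells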
Numbers without * were called inactive; u = inconclusive; x = no result given. An excerpt weighted towards active compounds, which were near 2.7% of everything screened.

SMILES	S100A4 MyoIIA	MLL AF4-AF9 inh	SIRT5 inh	CaV13 ICDI inh	DENV2 CPE
C[C@H]1CN([C@@H](C)CO)C(=O)c2cc(NC(=O)Cn3cnnn3)ccc2O[C@@H]1CN(C)Cc1ccc(-c2ccccc2)cc1	1	0	-1	x	8
C[C@H](CO)N1C[C@H](C)[C@H](CN(C)Cc2ccc(Oc3ccccc3)cc2)Oc2c(NC(=O)Nc3cccc4ccccc34)cccc2C1=O	-1	4	9	x	2
COc1ccc2c3c(n(C)c2c1)[C@@H](CO)N(Cc1ccc(Cl)cc1)CC31CCN(CC2CC2)CC1	-1	37*	5	x	3
C[C@@H]1CN([C@@H](C)CO)C(=O)Cc2cc(NS(=O)(=O)c3cn(C)cn3)ccc2O[C@H]1CN(C)Cc1ccc(-c2ccccc2)cc1	-11	9	-5	x	26*
CCN(CC)Cc1cc(Nc2c3ccccc3nc3c4ccccc4n(C)c23)cc(CN(CC)CC)c1O	7	55*	0	-6	-7
NC(c1csc(Nc2ccc(C(=O)NCCO)cc2)n1)C1CCCCC1 (configuration not stated)	-8	3	1	-11	22*
O=S(=O)(N[C@H]1CC[C@H](CCn2cc(Cc3ccccc3)nn2)O[C@@H]1CO)c1ccccc1F	-4	1	2	x	5
Cc1ccc(S(=O)(=O)Nc2ccc3c(c2)C(=O)N([C@H](C)CO)C[C@H](C)[C@H](CN(C)Cc2ccc(C(F)(F)F)cc2)OCCCC[C@@H](C)O3)cc1	3	2	8	x	26*
CC1NC2(C(=O)N(Cc3ccccc3)c3ccccc32)C2C(=O)N(c3ccccc3)C(=O)C12 (configuration not stated)	86*	9	-5	-5	3
C[C@H]1CN([C@@H](C)CO)C(=O)c2cc(NC(=O)Nc3ccc(F)cc3)ccc2O[C@H]1CN(C)Cc1ccccc1	1	-5	2	x	25*
COCC(=O)Nc1ccc2c(c1)C(=O)N(C)[C@@H]1CC[C@@H](CC(=O)NC3CCCC3)O[C@H]1CO2	x	x	x	x	-6
C[C@H]1CN([C@@H](C)CO)C(=O)c2cc(NC(=O)Cc3ccccc3)ccc2O[C@H]1CN(C)C(=O)Nc1ccc2c(c1)OCO2	x	-3	x	x	x
C[C@@H]1CN([C@H](C)CO)S(=O)(=O)c2ccc(C#CC(C)(C)O)cc2O[C@@H]1CN(C)Cc1ccc(-c2ccccc2)cc1	1	11	20*	x	-6
C[C@@H]1CCCCO[C@H](CN(C)C(=O)c2ccncc2)[C@H](C)CN([C@@H](C)CO)C(=O)c2cc(NC(=O)CCC(F)(F)F)ccc2O1	x	x	x	x	-8
C[C@H](NC(=O)C[C@H]1CC[C@@H]2[C@H](COC[C@H](O)CN2Cc2cc(F)ccc2F)O1)c1ccccc1	-2	2	2	x	0
CN(C)CCC=C1c2ccccc2CCc2ccccc21	-8	0	-2	-5	1
O=c1oc(-c2ccccc2)cc2ccccc12	5	7	x	x	-9
CO[C@H]1CN(C)C(=O)c2ccc(NC(=O)C3CCOCC3)cc2OC[C@@H](C)NC[C@@H]1C	-5	-18	-4	x	2
CC(C)(C)C(=O)CC1(O)C(=O)N(Cc2ccccc2)c2ccccc21 (configuration not stated)	5	-32	-3	-5	1
CCN(C[C@H]1[C@@H](c2ccccc2)[C@H](CO)N1C(C)=O)C(=O)c1ccccn1	12	-2	3	x	-9
COc1ccc(/C=C2/C(=O)N(c3cccc(F)c3)N=C2C)c(OC)c1	3	-1	1	-4	37*
Cc1c(C(=O)NCc2ccc(C#N)cc2)sc(=O)n1Cc1ccccn1	2	4	x	-9	21*
C[C@H]1CN([C@@H](C)CO)C(=O)c2cccc(NC(=O)NC3CCCCC3)c2O[C@@H]1CN(C)S(=O)(=O)c1ccccc1	0	1	0	x	-10
CO[C@@H]1CN(C)C(=O)c2cc(NS(=O)(=O)c3c(C)noc3C)ccc2OC[C@@H](C)NC[C@@H]1C	-3	-1	1	x	2
Cc1cc(C)n2c(Nc3c(C)cccc3C)c(-c3cccnc3)nc2n1	-5	-3	x	-11	-3
Nc1nc(SCC(=O)N2CCN(c3ccc(F)cc3)CC2)n[nH]1	0	2	2	-15	40*
CCCN1C[C@H](C)[C@H](OC)CN(C)C(=O)c2ccc(NC(=O)Nc3cccc(F)c3)cc2OC[C@H]1C	-7	5	7	x	25*

Screens (PubChem)
